{"source": "ChEMBL document CHEMBL3351717", "about": "“Synthesis and anticancer activities of novel 1,2,4-triazolo[3,4-a]phthalazine derivatives” (Eur J Med Chem, 2014)", "key": {"[1]": {"assay": "Anticancer activity against human EC9706 cells assessed as inhibition of cell proliferation after 72 hrs by MTT assay", "assay_type": "functional, cell-based", "conditions": "EC9706, 72 h", "how_it_was_run": "(§1)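 Cells in exponential growth seeded at 5 × 10³ per well and left 24 h at 37 °C. Medium then replaced with fresh medium holding compound at a range of concentrations for 72 h. MTT (5 mg/mL solution) added for 4 h at 37 °C. Formazan dissolved in DMSO and absorbance read at 570 nm. Each concentration in triplicate, three independent experiments. IC50 taken from concentration–response curves of inhibition ratio.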"}, "HeLa": {"system": "HeLa", "assay": "Anticancer activity against human HeLa cells assessed as inhibition of cell proliferation after 72 hrs by MTT assay", "assay_type": "functional, cell-based", "how_it_was_run": "as §1"}, "EC9706 [2]": {"system": "EC9706", "assay": "Induction of apoptosis in human EC9706 cells assessed as early apoptotic cells at 0.8 uM after 12 hrs by annexin V-FITC/propidium iodide staining-flow cytometry (reference value: 7.9%)", "assay_type": "functional"}, "EC9706 [3]": {"system": "EC9706", "assay": "Induction of apoptosis in human EC9706 cells assessed as viable cells at 0.8 uM after 12 hrs by annexin V-FITC/propidium iodide staining-flow cytometry (reference value: 88.7%)", "assay_type": "functional", "conditions": "EC9706, 12 h, read-out: Activity"}, "EC9706 [4]": {"system": "EC9706", "assay": "Induction of apoptosis in human EC9706 cells assessed as late apoptotic cells at 1.6 uM after 12 hrs by annexin V-FITC/propidium iodide staining-flow cytometry (reference value: 2.9%)", "assay_type": "functional"}, "EC9706 [5]": {"system": "EC9706", "assay": "Induction of apoptosis in human EC9706 cells assessed as early apoptotic cells at 1.6 uM after 12 hrs by annexin V-FITC/propidium iodide staining-flow cytometry (reference value: 7.9%)", "assay_type": "functional"}, "EC9706 [6]": {"system": "EC9706", "assay": "Induction of apoptosis in human EC9706 cells assessed as viable cells at 1.6 uM after 12 hrs by annexin V-FITC/propidium iodide staining-flow cytometry (reference value: 88.7%)", "assay_type": "functional", "conditions": "EC9706, 12 h, read-out: Activity"}, "EC9706 [7]": {"system": "EC9706", "assay": "Induction of apoptosis in human EC9706 cells assessed as necrotic cells at 3.2 uM after 12 hrs by annexin V-FITC/propidium iodide staining-flow cytometry (reference value: 0.5%)", "assay_type": "functional"}, "EC9706 [8]": {"system": "EC9706", "assay": "Induction of apoptosis in human EC9706 cells assessed as late apoptotic cells at 3.2 uM after 12 hrs by annexin V-FITC/propidium iodide staining-flow cytometry (reference value: 2.9%)", "assay_type": "functional"}, "EC9706 [9]": {"system": "EC9706", "assay": "Induction of apoptosis in human EC9706 cells assessed as early apoptotic cells at 3.2 uM after 12 hrs by annexin V-FITC/propidium iodide staining-flow cytometry (reference value: 7.9%)", "assay_type": "functional"}, "EC9706 [10]": {"system": "EC9706", "assay": "Induction of apoptosis in human EC9706 cells assessed as viable cells at 3.2 uM after 12 hrs by annexin V-FITC/propidium iodide staining-flow cytometry (reference value: 88.7%)", "assay_type": "functional", "conditions": "EC9706, 12 h, read-out: Activity"}, "EC9706 [11]": {"system": "EC9706", "assay": "Induction of apoptosis in human EC9706 cells assessed as necrotic cells at 0.8 uM after 24 hrs by annexin V-FITC/propidium iodide staining-flow cytometry (reference value: 1.3%)", "assay_type": "functional"}, "EC9706 [12]": {"system": "EC9706", "assay": "Induction of apoptosis in human EC9706 cells assessed as early apoptotic cells at 0.8 uM after 24 hrs by annexin V-FITC/propidium iodide staining-flow cytometry (reference value: 8.2%)", "assay_type": "functional"}, "EC9706 [13]": {"system": "EC9706", "assay": "Induction of apoptosis in human EC9706 cells assessed as necrotic cells at 1.6 uM after 24 hrs by annexin V-FITC/propidium iodide staining-flow cytometry (reference value: 1.3%)", "assay_type": "functional"}, "EC9706 [14]": {"system": "EC9706", "assay": "Induction of apoptosis in human EC9706 cells assessed as late apoptotic cells at 1.6 uM after 24 hrs by annexin V-FITC/propidium iodide staining-flow cytometry (Rvb =2.7%)", "assay_type": "functional"}, "EC9706 [15]": {"system": "EC9706", "assay": "Induction of apoptosis in human EC9706 cells assessed as early apoptotic cells at 1.6 uM after 24 hrs by annexin V-FITC/propidium iodide staining-flow cytometry (reference value: 8.2%)", "assay_type": "functional"}, "EC9706 [16]": {"system": "EC9706", "assay": "Induction of apoptosis in human EC9706 cells assessed as viable cells at 1.6 uM after 24 hrs by annexin V-FITC/propidium iodide staining-flow cytometry (reference value: 87.8%)", "assay_type": "functional", "conditions": "EC9706, 24 h, read-out: Activity"}, "EC9706 [17]": {"system": "EC9706", "assay": "Induction of apoptosis in human EC9706 cells assessed as viable cells at 3.2 uM after 24 hrs by annexin V-FITC/propidium iodide staining-flow cytometry (reference value: 87.8%)", "assay_type": "functional", "conditions": "EC9706, 24 h, read-out: Activity"}, "[18]": {"assay": "Cell cycle arrest in human EC9706 cells assessed as accumulation at G1 phase at 0.8 uM after 12 hrs by flow cytometry (Rvb =58.43 %)", "assay_type": "functional, cell-based", "how_it_was_run": "(§2)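 EC-9706 cells treated with compound at […] for 12 h or 24 h. Cells collected, centrifuged and fixed in ice-cold 70% ethanol. Then treated with buffer containing RNAse A and 0.1% Triton X-100, stained with propidium iodide, and phase distribution measured by flow cytometry.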"}, "[19]": {"assay": "Cell cycle arrest in human EC9706 cells assessed as accumulation at S phase at 0.8 uM after 12 hrs by flow cytometry (Rvb =23.46 %)", "assay_type": "functional, cell-based", "how_it_was_run": "as §2"}, "[20]": {"assay": "Cell cycle arrest in human EC9706 cells assessed as accumulation at G2/M phase at 0.8 uM after 12 hrs by flow cytometry (Rvb =12.49 %)", "assay_type": "functional, cell-based", "how_it_was_run": "as §2"}, "[21]": {"assay": "Cell cycle arrest in human EC9706 cells assessed as accumulation at G1 phase at 1.6 uM after 12 hrs by flow cytometry (Rvb =58.43 %)", "assay_type": "functional, cell-based", "how_it_was_run": "as §2"}, "[22]": {"assay": "Cell cycle arrest in human EC9706 cells assessed as accumulation at G2/M phase at 1.6 uM after 12 hrs by flow cytometry (Rvb =12.49 %)", "assay_type": "functional, cell-based", "how_it_was_run": "as §2"}, "[23]": {"assay": "Cell cycle arrest in human EC9706 cells assessed as accumulation at G1 phase at 3.2 uM after 12 hrs by flow cytometry (Rvb =58.43 %)", "assay_type": "functional, cell-based", "how_it_was_run": "as §2"}, "[24]": {"assay": "Cell cycle arrest in human EC9706 cells assessed as accumulation at G1 phase at 0.8 uM after 24 hrs by flow cytometry (Rvb =49.37 %)", "assay_type": "functional, cell-based", "how_it_was_run": "as §2"}, "[25]": {"assay": "Cell cycle arrest in human EC9706 cells assessed as accumulation at S phase at 0.8 uM after 24 hrs by flow cytometry (Rvb =28.39 %)", "assay_type": "functional, cell-based", "how_it_was_run": "as §2"}, "[26]": {"assay": "Cell cycle arrest in human EC9706 cells assessed as accumulation at G2/M phase at 0.8 uM after 24 hrs by flow cytometry (Rvb =16.03 %)", "assay_type": "functional, cell-based", "how_it_was_run": "as §2"}, "[27]": {"assay": "Cell cycle arrest in human EC9706 cells assessed as accumulation at G1 phase at 1.6 uM after 24 hrs by flow cytometry (Rvb =49.37 %)", "assay_type": "functional, cell-based", "how_it_was_run": "as §2"}, "[28]": {"assay": "Cell cycle arrest in human EC9706 cells assessed as accumulation at S phase at 1.6 uM after 24 hrs by flow cytometry (Rvb =28.39 %)", "assay_type": "functional, cell-based", "how_it_was_run": "as §2"}, "[29]": {"assay": "Cell cycle arrest in human EC9706 cells assessed as accumulation at G2/M phase at 1.6 uM after 24 hrs by flow cytometry (Rvb =16.03 %)", "assay_type": "functional, cell-based", "how_it_was_run": "as §2"}, "[30]": {"assay": "Cell cycle arrest in human EC9706 cells assessed as accumulation at G1 phase at 3.2 uM after 24 hrs by flow cytometry (Rvb =49.37 %)", "assay_type": "functional, cell-based", "how_it_was_run": "as §2"}, "[31]": {"assay": "Cell cycle arrest in human EC9706 cells assessed as accumulation at S phase at 3.2 uM after 24 hrs by flow cytometry (Rvb =28.39 %)", "assay_type": "functional, cell-based", "how_it_was_run": "as §2"}, "EC9706 [32]": {"system": "EC9706", "assay": "Induction of apoptosis in human EC9706 cells assessed as apoptotic cells after 12 to 24 hrs by annexin V-FITC/propidium iodide staining-flow cytometry", "assay_type": "functional, cell-based"}}, "data": [{"smiles": "O=C(CN1CCN(c2nn3c(-c4ccccc4)nnc3c3ccccc23)CC1)Nc1ccccc1F", "values": [{"measurement": "IC50", "setting": "[1]", "result": 2000, "unit": "nM"}, {"measurement": "IC50", "setting": "HeLa", "result": 2000, "unit": "nM"}, {"measurement": "Activity", "setting": "EC9706 [2]", "result": 18.2, "unit": "%"}, {"measurement": "viability at 0.8 µM", "setting": "EC9706 [3]", "result": 68.9, "unit": "%"}, {"measurement": "Activity", "setting": "EC9706 [4]", "result": 11.3, "unit": "%"}, {"measurement": "Activity", "setting": "EC9706 [5]", "result": 25.3, "unit": "%"}, {"measurement": "viability at 1.6 µM", "setting": "EC9706 [6]", "result": 60.4, "unit": "%"}, {"measurement": "Activity", "setting": "EC9706 [7]", "result": 4.1, "unit": "%"}, {"measurement": "Activity", "setting": "EC9706 [8]", "result": 11.5, "unit": "%"}, {"measurement": "Activity", "setting": "EC9706 [9]", "result": 32.9, "unit": "%"}, {"measurement": "viability at 3.2 µM", "setting": "EC9706 [10]", "result": 51.6, "unit": "%"}, {"measurement": "Activity", "setting": "EC9706 [11]", "result": 1, "unit": "%"}, {"measurement": "Activity", "setting": "EC9706 [12]", "result": 17, "unit": "%"}, {"measurement": "Activity", "setting": "EC9706 [13]", "result": 7.6, "unit": "%"}, {"measurement": "Activity", "setting": "EC9706 [14]", "result": 11.9, "unit": "%"}, {"measurement": "Activity", "setting": "EC9706 [15]", "result": 24.7, "unit": "%"}, {"measurement": "viability at 1.6 µM", "setting": "EC9706 [16]", "result": 55.9, "unit": "%"}, {"measurement": "viability at 3.2 µM", "setting": "EC9706 [17]", "result": 35.7, "unit": "%"}, {"measurement": "Activity", "setting": "[18]", "result": 65.7, "unit": "%"}, {"measurement": "Activity", "setting": "[19]", "result": 21.5, "unit": "%"}, {"measurement": "Activity", "setting": "[20]", "result": 12.5, "unit": "%"}, {"measurement": "Activity", "setting": "[21]", "result": 50.9, "unit": "%"}, {"measurement": "Activity", "setting": "[22]", "result": 19.8, "unit": "%"}, {"measurement": "Activity", "setting": "[23]", "result": 60.9, "unit": "%"}, {"measurement": "Activity", "setting": "[24]", "result": 43, "unit": "%"}, {"measurement": "Activity", "setting": "[25]", "result": 28.9, "unit": "%"}, {"measurement": "Activity", "setting": "[26]", "result": 24.2, "unit": "%"}, {"measurement": "Activity", "setting": "[27]", "result": 52.2, "unit": "%"}, {"measurement": "Activity", "setting": "[28]", "result": 16.1, "unit": "%"}, {"measurement": "Activity", "setting": "[29]", "result": 27.1, "unit": "%"}, {"measurement": "Activity", "setting": "[30]", "result": 38, "unit": "%"}, {"measurement": "Activity", "setting": "[31]", "result": 19.9, "unit": "%"}, {"measurement": "Activity", "setting": "EC9706 [32]", "result": "Dose-dependent effect"}]}]}
